Only some compounds are listed: those with a hit (about 1.9% of all), similar ones and a draw of the others.
PGC1a acetyl inh: inhibitors of PGC1a acetylation signal, primary screen, cell-based, U2OS, AlphaScreen, inhibitor mode | AlphaScreen anti-acetyl-lysine; with virally co-expressed GCN5 acetyltransferase | inhibition, % at 15.6 µM | 0.17% of 350,000 active;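 active means every replicate shows inhibition of at least 40%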;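 further: 0% = neutral control wells and 100% = positive control wells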
DENV2 CPE rescue: inhibitors of DENV2 cytopathic effect, primary screen, cell-based, plate reader, single concentration | DENV2-infected cells, cytopathic effect rescue | CPE inhibition, % at 9.99 µM | 1.7% of 350,000 active | AID 651640, 2012; in the data active means CPE inhibition above about 20%, passing the limit was not always enough; tested in BHK-21 cells;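 further: 0% = median of neutral control wells and 100% = median of positive control wells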
FN deposit inh: inhibitors of fibronectin matrix deposition, primary screen, AH1F cells, Alexa488-fibronectin fluorescence, plate reader | AH1F fibroblasts, overnight | inhibition, % at 12.6 µM | 0.086% of 350,000 active;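 active means mean inhibition across replicates of 30% or more, regardless of how many single replicates reach that level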;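 further: positive control wells lacked labelled fibronectin entirely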
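Material: AH1F fibroblast monolayer depositing Alexa488-labelled fibronectin into matrix | Input: 10000 AH1F cells/well | Medium: DMEM plus 2% serum, read in PBS | Reagent: Alexa488-fibronectin, 24 nM final in well | Compound dosing: One dose per compound, pinned | Schedule: 1 h adhesion, overnight exposure | Measured by: Fluorescence at 485 nm excitation, 525 nm emission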
CFTR F508del cor: F508del CFTR correction, initial screen, CFBE line, single point; AID 720511, 2013; 0.36% of 350,000 active; CFBE cells, YFP halide quenching; stimulated with forskolin plus potentiator P3; % fluorescence drop versus neutral controls; activity (quench increase), % at 7.58 µM;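 active means mean added fluorescence quench of at least 8% versus neutral control, with both replicates also reaching 8%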;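 further: cells transiently co-express mutant CFTR-F508del with the halide-sensitive YFP; corrector assay measuring rescue of mutant channel to the surface after 24 h compound exposure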
XiGFP reactiv: activators of inactive X chromosome reactivation, primary screen, imaging, XiGFP fibroblasts, GFP high-content imaging, set 2 | 0.055% of 360,000 active | XiGFP mouse fibroblasts, % GFP-positive cells imaging, 3 d; cells co-treated with 5-aza-dC sensitizer; scaled so ellipticine positive control = 100% | activation, % at 7.58 µM;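 active means mean normalized replicate activation at least 10% and every replicate at or above 10%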;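 further: 0% = median of on-plate neutral control wells and 100% = ellipticine 6 µM median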
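System: XiGFP fibroblasts, SV40-immortalized. Medium: DMEM plus 5-aza-dC sensitizer. Doses: single point. Timing: 3 d treatment, 15 min room-temperature fixation. Control set: ellipticine 6 µM.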
Cneo AK release: Cryptococcus neoformans cell lysis inducers, primary screen, AK release luminescence, single concentration; C. neoformans lysis, adenylate kinase release luminescence, 4 h; normalised: neutral wells 0, clomiphene wells 100; lysis activity, % at 15 µM; 0.2% of 360,000 active;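 active means mean lysis activity across replicates of at least 80%, whatever share of replicates individually reach that level; inactive means mean lysis activity below 80%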
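Assay system: Cryptococcus neoformans yeast cells / Dosing: single-point compound dose / Timing: 4 h at 37 °C static, read 1 h later / Measured by: luminescence of released adenylate kinase using an AK detection reagent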
* = called active by the depositor; x = no result shown.

SMILES	PGC1a acetyl inh	DENV2 CPE rescue	FN deposit inh	CFTR F508del cor	XiGFP reactiv	Cneo AK release
CO[C@H]1CN(C)C(=O)c2cc(NC(C)=O)ccc2OC[C@@H](C)NC[C@@H]1C	35	-11	x	2	0	51
CCNS(=O)(=O)c1ccc(Br)c(C(=O)OC(C)C(=O)NCC2CCCCC2)c1 (configuration not stated)	2	43*	-3	-3	0	1
CCS(=O)(=O)N1CCCCN2[C@H](C1)[C@@H](c1ccc(C#CC(C)(C)O)cc1)[C@@H]2CO	8	2	x	3	0	-1
COC(=O)C1=C(C)N(C)C(=NCc2ccc(OC)cc2)NC1c1ccc(F)cc1 (configuration not stated)	x	50*	6	-5	0	x
COc1ccccc1NC(=O)/C(N=Nc1ccc(C)c(S(=O)(=O)Nc2ccccc2Cl)c1)=C(\C)O	-10	-9	x	7	0	0
CCNC(=O)Nc1ccc2c(c1)C(=O)N(C)[C@@H]1CC[C@@H](CC(=O)NCc3cccc(F)c3)O[C@@H]1CO2	5	12	-28	0	0	-1
O=C(COC(=O)c1ccc2c(c1)OCO2)NC1CCCCC1	-8	21*	0	x	0	0
CN(C)C(=O)C[C@@H]1C=C[C@H](NC(=O)NC2CCCCC2)[C@@H](CO)O1	7	5	x	-3	0	-2
O=C(C[C@H]1CC[C@H]2[C@@H](COC[C@@H](O)CN2CC2CCCCC2)O1)NCC1CC1	-4	27*	-11	-2	0	57
C[C@@H]1CN([C@@H](C)CO)C(=O)Cc2cc(NC(=O)CCC(F)(F)F)ccc2O[C@@H]1CN(C)CC1CC1	9	42*	1	-1	0	52
CC(C)c1ccc(N(C(=O)c2snc(C(N)=O)c2N)C(C(=O)NCC2CCCO2)c2ccc(N(C)C)cc2)cc1 (configuration not stated)	-16	32*	-6	5	0	2
CO[C@@H]1CN(C)C(=O)c2ccc(NS(=O)(=O)CC(F)(F)F)cc2OC[C@H](C)N(C)C[C@H]1C	-26	-11	3	-2	0	1
CCN(C[C@@H]1N[C@@H](CO)[C@@H]1c1ccccc1)C(=O)c1ccncc1	2	22*	-19	-2	0	1
CCCCCC(=O)N1C[C@H](n2cc(COC(=O)c3ccccc3)nn2)[C@@H](O)C[C@@H]1c1ccc(Cl)cc1	-8	53*	-5	1	0	-2
C#CC(=O)N(c1ccc(OC)c(OC)c1)C(C(=O)NC1CCCC1)c1cccs1 (configuration not stated)	103*	x	x	-6	x	1
Cc1ccc(C23OCCN2CCn2nc4ccccc4c23)cc1 (configuration not stated)	1	74*	-5	4	0	-6
CCNC(=O)C[C@H]1C=C[C@@H](NC(=O)NC2CCCCC2)[C@H](CO)O1	21	-3	-9	0	-1	3
NC(=O)COC(=O)CC(NC(N)=O)c1ccc(Cl)cc1 (configuration not stated)	107*	-3	-12	0	0	2
O=C(C[C@H]1CC[C@H]2[C@@H](COC[C@H](O)CN2Cc2ccncc2)O1)NCc1ccccc1Cl	7	-5	-8	-1	0	0
Cc1cccc(N2CCN(C(C(=O)NCc3ccccc3)c3ccc(F)cc3)CC2)c1C (configuration not stated)	x	59*	8	0	0	x
COc1ccc(S(=O)(=O)Nc2ccc3c(c2)C(=O)N([C@H](C)CO)C[C@@H](C)[C@H](CN(C)Cc2ccc4c(c2)OCO4)OCCCC[C@@H](C)O3)cc1	-6	3	8	0	0	64
CCCC(=O)Nc1ccc2c(c1)OC[C@@H](C)N(Cc1ccncc1)C[C@H](C)[C@@H](OC)CN(C)C2=O	x	25*	6	3	0	47
CC(C)NC(=O)N(C)C[C@@H]1Oc2cc(C#Cc3ccccn3)ccc2S(=O)(=O)N([C@H](C)CO)C[C@H]1C	-11	22*	x	1	-1	-4
COc1ccc(NC(=O)N(C)C[C@@H]2Oc3ccc(NC(=O)Nc4ccc(C(F)(F)F)cc4)cc3C(=O)N([C@@H](C)CO)C[C@@H]2C)cc1	-22	9	x	-1	-1	-2
Cc1cc(C)c2cc(C(=O)Nc3ccc(C)c(F)c3)[nH]c2c1	0	-5	-6	1	0	1
SMILES	PGC1a acetyl inh	DENV2 CPE rescue	FN deposit inh	CFTR F508del cor	XiGFP reactiv	Cneo AK release
CC(=O)Nc1cccc(-c2ccnc3c2CC(C)(C(=O)NCc2cccs2)O3)c1 (configuration not stated)	x	2	13	9.9*	1	0
O=C(C[C@H]1CC[C@@H]2[C@H](COC[C@H](O)CN2C(=O)Cc2ccccc2)O1)NC1CCCC1	29	88*	-6	-2	1	51
COc1ccc2c3c(n(C)c2c1)[C@H](CO)N(Cc1nccs1)CC31CN(C)C1	4	-1	x	1	0	x
O=C(N/N=C/c1cc(Br)cc(Cl)c1O)c1ccc2c(c1)OCO2	16	-13	-2	12*	0	-2
COc1ccccc1NC(=O)C(=O)NCC(c1ccco1)N1CCc2ccccc21 (configuration not stated)	x	13	-1	9.8*	0	1
O=C(Nc1ccccc1)N1CC(=O)N2[C@H](CO)[C@H](c3ccc(C#Cc4cccnc4)cc3)[C@@H]2C1	40	11	x	1	0	x
Cc1cc(Br)ccc1NC(=O)CNC(=O)Cc1ccc(S(=O)(=O)N2CCOCC2)s1	9	39*	4	-1	0	6
CCOC(=O)c1c(NC(=O)C(=O)N/N=C/c2ccccc2O)sc2c1CCCCC2	4	5	1	16*	0	-2
CN(C)C(=O)c1cccc(-c2ccc3c(c2)[C@@H]2[C@@H](CCN2C(=O)C2CC2)[C@@H](CO)N3)c1	8	6	-2	-2	0	54
CC(=O)N1[C@@H]2c3cccc(=O)n3C[C@@H]2[C@@H](CO)[C@@H]1C(=O)NCc1ccccc1F	x	-2	x	x	1	-1
COc1ccc(NC(=O)N(C)C[C@H]2OCCCC[C@@H](C)Oc3ccc(NC(=O)NC(C)C)cc3C(=O)N([C@H](C)CO)C[C@H]2C)cc1	-5	-5	x	2	0	0
O=C1OC[C@@H](c2ccccc2)n2cc(/C=C/c3ccccc3)cc21	0	4	x	-1	x	4
CCCCN1C[C@H](Cc2ccccc2)[C@@H](CC(=O)NCc2ccc(OC)cc2)C1=O	-2	48*	-6	-1	0	1
C[C@H](CO)N1C[C@H](C)[C@H](CN(C)Cc2cccnc2)Oc2cc(C3=CCCC3)ccc2S1(=O)=O	-24	28*	8	-2	0	-1
